Assay [1] deals with T1, Tyrosine-protein phosphatase non-receptor type 11 (Homo sapiens) (UniProt Q06124).
T1 sequence (whole entry): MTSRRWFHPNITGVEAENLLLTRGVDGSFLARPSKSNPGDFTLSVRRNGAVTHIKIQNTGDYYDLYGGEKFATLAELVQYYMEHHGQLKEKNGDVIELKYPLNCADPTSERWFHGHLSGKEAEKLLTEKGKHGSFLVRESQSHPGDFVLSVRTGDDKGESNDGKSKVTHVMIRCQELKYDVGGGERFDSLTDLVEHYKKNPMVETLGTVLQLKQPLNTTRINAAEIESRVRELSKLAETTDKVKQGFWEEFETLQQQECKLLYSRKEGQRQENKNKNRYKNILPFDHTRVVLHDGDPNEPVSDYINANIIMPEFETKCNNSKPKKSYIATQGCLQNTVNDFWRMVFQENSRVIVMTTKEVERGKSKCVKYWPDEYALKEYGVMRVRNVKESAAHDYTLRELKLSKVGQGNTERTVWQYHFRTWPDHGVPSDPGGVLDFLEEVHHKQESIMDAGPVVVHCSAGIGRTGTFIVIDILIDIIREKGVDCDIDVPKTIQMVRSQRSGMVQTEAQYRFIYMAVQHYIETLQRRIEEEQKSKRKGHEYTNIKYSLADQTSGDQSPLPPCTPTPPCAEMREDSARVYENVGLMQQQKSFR
The assay can be described thus: Inhibition of phosphatase activity of SHP2 (unknown origin) using pNPP as a substrate at 50 uM after 10 mins by spectrophotometer analysis.

For assay [2], the system named is MDA-MB-231. The assay can be described thus: Cytotoxicity against human MDA-MB-231 cells by MTT assay. It is filed as functional, cell-based.
Assay [3] concerns NCI-H1975. The assay can be described thus: Cytotoxicity against human NCI-H1975 cells by MTT assay. It is filed as functional, cell-based. A general note: Tetrazolium dyes change colour on reduction, which living cells bring about.
Assay [4] relates to MDA-MB-231. The assay is described as follows: Cytotoxicity against human MDA-MB-231 cells at 20 to 40 uM by MTT assay. Format: functional, cell-based.
The target of assay [5] is T1, Tyrosine-protein phosphatase non-receptor type 11 (Homo sapiens). The assay is described as follows: Inhibition of SHP2 in human NCI-H1975 cells assessed as increase in EGF-induced paxillin phosphorylation at Y118 at 40 uM after 60 mins relative to control.
For assay [6], the system named is NCI-H1975. The assay is described as follows: Cytotoxicity against human NCI-H1975 cells at 20 to 40 uM by MTT assay. It is filed as functional, cell-based.
Assay [7] deals with T1, Tyrosine-protein phosphatase non-receptor type 11 (Homo sapiens). The assay is described as follows: Inhibition of SHP2 in human NCI-H1975 cells assessed as reduction of EGF-induced ERK1/2 activation at 40 uM after 60 mins relative to control. Format: cell-based. In outline:
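H1975 cells were stimulated with EGF and ERK1/2 and paxillin phosphorylation was assessed by immunoblot. Band intensities were quantified, and pERK1/2/total ERK1/2 or pPaxillin(Y118)/total paxillin ratios were normalized to the reference. Blots are representative of at least two independent experiments, with quantified values given as mean ± SD.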

The source made the active and inactive calls. The calls are words filed in the database; no cut-off is given here.

For `O=C(O)C(=O)Nc1cccc(NC(=O)C(c2ccccc2)S(=O)(=O)O)c1` (stereo not given), the inhibition result in assay [1] is “inactive”. Still for that read-out and setting: as for `O=C(O)C(=O)NCc1ccc(NC(=O)C(c2ccccc2)S(=O)(=O)O)cc1` (stereo not given), the entry is “inactive”. Still for that read-out and setting: the same measure for `O=C(O)C(=O)Nc1ccc(NC(=O)C(c2ccccc2)S(=O)(=O)O)cc1` (stereo not given): “inactive”; for `O=C(O)C(=O)Nc1ccc(CNC(=O)C(c2ccccc2)S(=O)(=O)O)cc1` (stereo not given): “inactive”. With `CC(C)c1ccc(NC(=O)C(=O)Nc2ccc(NC(=O)C(c3ccccc3)S(=O)(=O)O)cc2)cc1` (stereo not given), the Activity entry in assay [2] and in assay [3] was “Dose-dependent effect” in each case.

As to `O=C(Nc1ccccc1)C(=O)Nc1ccc(NC(=O)C(c2ccccc2)S(=O)(=O)O)cc1` (stereo not given), the outcome in assay [4] and in assay [6] was inactive. In addition, the fold change (FC) stood at 1.1 in assay [5] and 1 in assay [7].

Source of the values: ChEMBL document CHEMBL3608232, “Exploring the Existing Drug Space for Novel pTyr Mimetic and SHP2 Inhibitors” (ACS Med Chem Lett, 2015).
